# Activity calls are given as the source filed them. The rule behind the calls is not given here.
# Key:
# [1] = Metal chelating activity assessed as formation of phenazine-iron complex measured for 1 to 60 mins by UV-vis spectroscopy; details: time 1-60 min
# Method in brief: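 Compound from a 10 mM DMSO stock diluted in DMSO in a cuvette, alone or with ammonium iron(II) sulfate hexahydrate (10 mM aqueous stock). Spectra of the compound-only cuvette and the iron-containing cuvette are compared by UV-vis spectrometry to judge phenazine–iron(II) complex formation.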
# [2] = Cytotoxicity against HEK293 cells incubated for 48 hrs by MTT assay; type: toxicity, cell-based; details: human
# Method in brief: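 HEK-293 cells (10⁴/well) in DMEM with 10% FBS, penicillin/streptomycin, settled overnight at 37 °C, 5% CO₂. Medium replaced with compound at 0.10–100 µM (2-fold steps); DMSO as negative control. After 48 h at 37 °C, MTT (5 mg/mL stock) added for 3 h. Formazan dissolved in DMSO, OD read at 570 nm. Eight replicates per treatment.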
# Staphylococcus aureus [3] = experiment: Antibacterial activity against methicillin-resistant Staphylococcus aureus clinical isolate 2 assessed as bacterial growth inhibition incubated for 16 hrs by CLSI based broth microdilution method; type: functional
# [4] = system: Staphylococcus epidermidis; experiment: Antibacterial activity against methicillin-resistant Staphylococcus epidermidis 35984 assessed as bacterial growth inhibition incubated for 16 hrs by CLSI based broth microdilution method; type: functional
# Method in brief: (§1)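 Broth microdilution per CLSI in LB, eleven two-fold serial dilutions spanning 0.10 to 100 µM. Inoculum ~10⁵ cells/well from fresh log-phase culture (OD₆₀₀ 0.6–0.8). MIC taken as lowest concentration preventing growth after 16 h at 37 °C, read by OD₆₀₀ turbidity. DMSO vehicle control, top 0.5% v/v. At least three independent experiments.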
# Staphylococcus aureus [5] = experiment: Antibacterial activity against Staphylococcus aureus clinical isolate 129 assessed as bacterial growth inhibition incubated for 16 hrs by CLSI based broth microdilution method; type: functional
# [6] = Hemolytic activity against red blood cells (unknown origin) at 200 uM; type: toxicity, cell-based, Erythrocyte; details: read-out: Activity
# Staphylococcus aureus [7] = experiment: Antibacterial activity against Staphylococcus aureus clinical isolate 156 assessed as bacterial growth inhibition incubated for 16 hrs by CLSI based broth microdilution method; type: functional
# [8] = system: Staphylococcus epidermidis; experiment: Antibacterial activity against Staphylococcus epidermidis 12228 assessed as bacterial growth inhibition incubated for 16 hrs by CLSI based broth microdilution method; type: functional
# Method in brief: (§2)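 CLSI broth microdilution in LB: eleven 2-fold serial dilutions, 0.10–100 µM. DMSO vehicle/negative control diluted from 0.5% v/v. Wells seeded with ~10⁵ cells from log-phase culture (OD₆₀₀ 0.6–0.8), held 16 h at 37 °C. MIC taken as the lowest concentration preventing growth by OD₆₀₀ turbidity. Minimum three independent experiments.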
# Staphylococcus aureus [9] = experiment: Antibacterial activity against methicillin-resistant Staphylococcus aureus 1707 assessed as zone of inhibition at 10 mM incubated for 16 hrs by agar diffusion assay; type: functional
# Method in brief: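 Modified Kirby-Bauer disk diffusion. 100 µL MRSA 1707 inoculum (OD₆₀₀ 0.7, ~10⁸ CFU) spread on LB agar and left 30 min. 10 µL of 10 mM DMSO compound solution then pipetted onto the plate. Incubation 16 h at 37 °C; zone of inhibition area (cm²) measured. Three independent experiments.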
# Staphylococcus aureus [10] = experiment: Antibacterial activity against Staphylococcus aureus clinical isolate 138 assessed as bacterial growth inhibition incubated for 16 hrs by CLSI based broth microdilution method; type: functional
# [11] = Lipophilicity, LogP of compound in octanol-water mixture incubated for 1 hr by UV-vis spectroscopy; type: physicochemical
# Method in brief: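 Shake-flask partition: compound in octanol (1% v/v DMSO) mixed with equal volume water, stirred vigorously, left 1 h at room temperature to separate. Octanol-phase concentration measured by UV-Vis at 370 or 380 nm against a serial-dilution standard curve. Water concentration obtained by mass balance; LogP = log10(Coct/Cw). Acetophenone as positive control. Three independent experiments.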
# Staphylococcus aureus [12] = experiment: Antibacterial activity against methicillin-resistant Staphylococcus aureus clinical isolate 1 assessed as bacterial growth inhibition incubated for 16 hrs by CLSI based broth microdilution method; type: functional
# Enterococcus faecalis = experiment: Antibacterial activity against Enterococcus faecalis OG1RF assessed as bacterial growth inhibition incubated for 16 hrs by CLSI based broth microdilution method; type: functional
# Method in brief: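 Broth microdilution per CLSI in brain-heart infusion: eleven 2-fold dilutions spanning 0.10–100 µM, with DMSO vehicle/negative control topping at 0.5% v/v. Inoculum ~10⁵ cells/well from log-phase culture (OD₆₀₀ 0.6–0.8). 37 °C, 16 h. MIC is the lowest concentration preventing growth, read as OD₆₀₀ turbidity. At least three independent experiments.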
# Staphylococcus aureus [13] = experiment: Antibacterial activity against Staphylococcus aureus clinical isolate 147 assessed as bacterial growth inhibition incubated for 16 hrs by CLSI based broth microdilution method; type: functional
# Staphylococcus aureus [14] = experiment: Antibacterial activity against methicillin-resistant Staphylococcus aureus BAA-1707 assessed as bacterial growth inhibition incubated for 16 hrs by CLSI based broth microdilution method; type: functional; method in brief: as §1
# Enterococcus = experiment: Antibacterial activity against vancomycin-resistant Enterococcus 700221 assessed as bacterial growth inhibition incubated for 16 hrs by CLSI based broth microdilution method; type: functional
# Method in brief: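 Growth scored by OD₆₀₀ turbidity after 16 h at 37 °C; MIC is the lowest concentration preventing growth. DMSO vehicle control up to 0.5% v/v. Three or more independent experiments.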
# Staphylococcus aureus [15] = experiment: Antibacterial activity against methicillin-resistant Staphylococcus aureus 1707 assessed as bacterial growth inhibition incubated for 16 hrs by CLSI based broth microdilution method; type: functional; method in brief: as §1
# [16] = system: Staphylococcus epidermidis; experiment: Antibacterial activity against Staphylococcus epidermidis clinical isolate CL-1 assessed as bacterial growth inhibition incubated for 16 hrs by CLSI based broth microdilution method; type: functional
# Staphylococcus aureus [17] = experiment: Antibacterial activity against methicillin-resistant Staphylococcus aureus BAA-44 assessed as bacterial growth inhibition incubated for 16 hrs by CLSI based broth microdilution method; type: functional; method in brief: as §1
# Streptococcus pneumoniae = experiment: Antibacterial activity against Streptococcus pneumoniae 6303 assessed as bacterial growth inhibition incubated for 16 hrs by CLSI based broth microdilution method; type: functional; method in brief: as §2
structure (smiles),measurement,setting,value
Cc1cccc2nc3c(O)c(Br)c(Cl)c(Br)c3nc12,Activity,[1],inactive
same,CC50 at 48 h,[2],18.3 µM
same,MIC,Staphylococcus aureus [3],0.15 µM
same,MIC,[4],0.1 µM
same,MIC,Staphylococcus aureus [5],0.1 µM
same,hemolysis at 200 µM,[6],< 1%
same,MIC,Staphylococcus aureus [7],0.1 µM
same,MIC,[8],0.1 µM
same,diameter of the inhibition zone (DIZ),Staphylococcus aureus [9],3.85 cm2
same,MIC,Staphylococcus aureus [10],0.1 µM
same,logP at 1 h,[11],0.81
same,MIC,Staphylococcus aureus [12],0.1 µM
same,MIC,Enterococcus faecalis,0.39 µM
same,MIC,Staphylococcus aureus [13],0.1 µM
same,MIC,Staphylococcus aureus [14],0.1 µM
same,MIC,Enterococcus,0.1 µM
same,MIC,Staphylococcus aureus [15],0.1 µM
same,MIC,[16],0.39 µM
same,MIC,Staphylococcus aureus [17],0.15 µM
same,MIC,Streptococcus pneumoniae,0.1 µM

# From ChEMBL document CHEMBL5329167, “Design, synthesis and evaluation of halogenated phenazine antibacterial prodrugs targeting nitroreductase enzymes for activation” (RSC Med Chem, 2023)
